Compounds with a hit are over-represented: about 3.5% of the library has one in this group of screens.
Cneo AK release – Cryptococcus neoformans lysis via adenylate kinase release. C. neoformans lysis, adenylate kinase release luminescence, 4 h; normalised: neutral wells 0, clomiphene wells 100. lysis activity, % at 15 µM. 360,000 compounds, 0.2% hits;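 active = mean lysis activity across replicates of at least 80%, whatever share of replicates individually reach that level; inactive = mean lysis activity below 80%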
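Assay system: Cryptococcus neoformans yeast cells / Dosing: single-point compound dose / Timing: 4 h at 37 °C static, read 1 h later / Measured by: luminescence of released adenylate kinase using an AK detection reagent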
ERAP1 HTS inh – ERAP1 (human) enzyme inhibition; Q9NZ08; recombinant ERAP1, Leu-AMC fluorescence, 60 min; inhibition, % at 10.7 µM; 340,000 compounds, 0.15% hits; AID 652197;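 active = mean replicate inhibition of at least 30%, or all replicates individually reaching that 30% level; inactive = mean below 30% and not every replicate reaching it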;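 note: 0% = neutral control wells and 100% = L-leucinethiol positive control wells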
Target sequence (Q9NZ08 whole entry, looked up): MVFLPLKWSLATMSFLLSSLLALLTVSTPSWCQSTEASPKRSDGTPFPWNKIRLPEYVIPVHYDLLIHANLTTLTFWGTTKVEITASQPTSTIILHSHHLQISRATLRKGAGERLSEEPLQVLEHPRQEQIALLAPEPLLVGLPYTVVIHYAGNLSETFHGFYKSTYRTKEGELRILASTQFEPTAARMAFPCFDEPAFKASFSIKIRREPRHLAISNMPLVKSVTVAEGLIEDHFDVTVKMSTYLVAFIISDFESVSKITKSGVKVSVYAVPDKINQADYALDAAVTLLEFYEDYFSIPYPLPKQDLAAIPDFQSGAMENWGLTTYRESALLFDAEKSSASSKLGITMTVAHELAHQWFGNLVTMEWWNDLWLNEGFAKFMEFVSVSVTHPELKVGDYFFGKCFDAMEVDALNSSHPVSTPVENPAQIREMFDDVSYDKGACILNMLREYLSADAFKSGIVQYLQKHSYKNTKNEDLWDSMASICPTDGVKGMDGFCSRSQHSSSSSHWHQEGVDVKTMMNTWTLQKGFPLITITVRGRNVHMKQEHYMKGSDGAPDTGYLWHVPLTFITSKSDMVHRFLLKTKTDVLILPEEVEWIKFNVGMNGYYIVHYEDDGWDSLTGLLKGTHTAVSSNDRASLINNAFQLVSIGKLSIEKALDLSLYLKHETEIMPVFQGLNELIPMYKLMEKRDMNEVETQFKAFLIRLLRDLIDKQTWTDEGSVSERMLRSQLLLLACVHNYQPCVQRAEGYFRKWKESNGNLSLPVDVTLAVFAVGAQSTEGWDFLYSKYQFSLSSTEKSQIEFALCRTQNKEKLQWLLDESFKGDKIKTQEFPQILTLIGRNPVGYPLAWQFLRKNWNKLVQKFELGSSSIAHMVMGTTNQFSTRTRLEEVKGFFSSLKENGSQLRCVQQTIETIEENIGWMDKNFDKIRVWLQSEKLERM
HIV Env fusion – blocks HIV Env-driven cell-cell fusion. 360,000 compounds, 1.1% hits. AID 651610. HeLa-JRFL Env/CEM21 cell fusion, luciferase. inhibition, % at 12.3 µM;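 active = mean replicate inhibition score of at least 50 and every replicate individually at or above 50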;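 note: 0% = plate neutral controls and 100% = maraviroc near 300 nM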
esBAF inh – SWI/SNF esBAF complex inhibition. mouse ES cells, Bmi1-luciferase knock-in reporter, 24 h; 100% = twice the neutral-well signal. reporter increase, % at 12.5 µM. 350,000 compounds, 2% hits; in the data active = activation above about 40%;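 note: 0% = median of the plate's neutral control wells and 100% = double that signal; a rise in the Bmi1 reporter signal indicates esBAF inhibition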
Wnt act – activates Wnt/beta-catenin signaling in a reporter cell assay | AID 743398 | 300,000 compounds, 1.2% hits | activator, plate reader | activation, % at 9.35 µM; in the data active = activation above about 30%, passing the limit was not always enough;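 note: 0% = neutral control wells and 100% = positive control wells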
MITF TRPM1 HTS – MITF TRPM1 promoter activation in melanoma cells; 300,000 compounds, 0.75% hits; AID 588334; SK-MEL-5 TRPM1-promoter luciferase, 24 h; % of positive control, neutral wells = 0; activation, % at 12.5 µM;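 active = mean activation of at least 80% with every replicate also reaching 80%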;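 note: 0% = neutral control wells and 100% = parthenolide positive control wells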
* marks the source's active call; other numbers are inactive results; u = inconclusive; x = not tested or not shown; [ ] = another dose, or the depositor's remark.

SMILES	Cneo AK release	ERAP1 HTS inh	HIV Env fusion	esBAF inh	Wnt act	MITF TRPM1 HTS
OC1(c2cccc(C(F)(F)F)c2)CCN(c2ccc(-c3ccccc3)nn2)CC1	0	x	-74	67*	-2	67
O=[N+]([O-])c1ccccc1-c1ccc(C(=S)N2CCCCC2)o1	5	-1	-54	u	-2	x
Cc1cccc(NC(=O)c2cc3ccccc3o2)c1	-2	x	-147	63*	42*	28
C[C@H]1CCCCO[C@H](CN(C)C(=O)Nc2ccc(C(F)(F)F)cc2)[C@@H](C)CN([C@@H](C)CO)C(=O)c2cc(NC(=O)Nc3ccc(F)cc3)ccc2O1	2	3	77*[16.7 µM]	3	x	x
Cc1ccc(Nc2nc(-c3ccc(O)c(O)c3)cs2)nc1	x	2	-16	x	-14	x
CC(C)(Sc1ccc(CCN(CCCCC2CCCCC2)C(=O)NC2CCCCC2)cc1)C(=O)O	-2	-1	57*	-3	0	5
Clc1ccc(-c2cn3c(n2)SCC3)cc1	x	8	-50	56*	47*	80
CN1CCN(C(=O)C[C@H]2CC[C@H]3[C@@H](COC[C@@H](O)CN3C(=O)C3CC3)O2)CC1	-2	2	x	-2	x	x
C[C@@H]1CCCCO[C@@H](CN(C)C(=O)Nc2ccc(F)cc2)[C@@H](C)CN([C@@H](C)CO)C(=O)c2cc(NC(=O)Nc3ccc(F)cc3)ccc2O1	0	2	15[16.7 µM]	4	x	x
O=C1c2ccccc2C(=O)c2c(Nc3ccc(CCO)cc3)ccc(O)c21	-6	2	-52	-8	3	-16
Cc1ccc(S(=O)(=O)N[C@@H]2CC[C@@H](CCn3cc(C4CCCCC4)nn3)O[C@H]2CO)cc1	41	-4	-80[16.7 µM]	8	x	x
COc1cccc(OC)c1C1=CC(=O)C[C@H](c2ccc3c(c2)OCO3)C1	-1	x	-3	1	-2	-5
CC12CCC(C(=O)Nc3nccs3)(OC1=O)C2(C)C (stereo unspecified)	x	x	-27	x	-5	x
COCCNC(=O)c1cc(-c2ccccc2C)n(CC2CC(c3cccc([N+](=O)[O-])c3)=NO2)n1 (stereo unspecified)	0	4	24	7	-7	-3
Cc1ccc(NC(=O)c2cc(-c3ccccc3)nn2-c2ccccc2)cc1	-2	2	-5	x	-1	3
CCOC(=O)[C@H]1[C@H]2COc3ccc(OC)cc3[C@@H]2N2C(=O)CN(Cc3ccc(Cl)cc3)C(=O)[C@@]12C	1	-2	63*	-8	2	-5
OC(c1cccc(Cl)c1)c1nc(-c2cnc3ccccc3c2)cs1 (stereo unspecified)	5	7	-33	31	-1	x
Oc1ccc(Br)cc1-c1cc(-c2ccco2)[nH]n1	1	x	x	x	x	-11
CO[C@H](CN(C)C(=O)Nc1ccc(F)cc1)[C@@H](C)CN(Cc1ccccc1Cl)[C@H](C)CO	15	1	x	0	x	x
NC(=O)C1CCN(c2nc(-c3cccc(Cl)c3)cs2)CC1	4	-2	-7	49*	13	46
COc1ccc(NC(=O)Nc2ccc3c(c2)C(=O)N([C@@H](C)CO)C[C@H](C)[C@H](CN(C)S(=O)(=O)c2ccc(Cl)cc2)OCCCC[C@@H](C)O3)cc1	-14	3	-14[16.7 µM]	7	x	x
C[C@H]1CN([C@@H](C)CO)C(=O)Cc2cc(NC(=O)Nc3ccc(F)cc3)ccc2O[C@@H]1CN(C)C(=O)Nc1ccc(C(F)(F)F)cc1	-1	x	-23[16.7 µM]	-1	x	x
COc1cc(CN2CCCC(C(=O)c3ccc4c5c(cccc35)CC4)C2)cc(OC)c1O (stereo unspecified)	x	-5	56*	x	-2	-4
CO[C@H]1CN(C)C(=O)c2cc(NC(=O)c3ccccc3)ccc2OC[C@H](C)N(CC2CC2)C[C@@H]1C	-2	x	-6[16.7 µM]	-4	x	x
Cc1ncoc1C(=O)NC1CCCc2c1cnn2-c1ccc(C(C)(C)C)cc1 (stereo unspecified)	-1	3	56*	-19	-6	-14
SMILES	Cneo AK release	ERAP1 HTS inh	HIV Env fusion	esBAF inh	Wnt act	MITF TRPM1 HTS
COc1ccc(C(=O)Cn2c(=N)n(C)c3ccccc32)cc1	-2	-1	-43	87*	1	x
C[C@@H]1CN([C@H](C)CO)C(=O)Cc2cc(NS(C)(=O)=O)ccc2O[C@@H]1CN(C)C(=O)Nc1ccccc1	0	0	x	0	x	x
Cc1nn(-c2ccccc2)c(C)c1C(=O)OCC(=O)Nc1ccccc1C(F)(F)F	-3	0	x	46*	13	28
CCCCNc1cc(NC(C)=O)cc2cc(OC)c(OC)cc12	3	x	x	47*	x	-4
CCc1ccc(C(=O)NC2CCCCC2)s1	-2	x	-68	31	x	96*
O=C(N[C@H]1CC[C@H](CCNS(=O)(=O)c2ccccc2Cl)O[C@@H]1CO)c1ccc(F)cc1	-6	0	-2[16.7 µM]	6	x	x
CN(C(=O)c1ccccc1Cl)C1CCCCC1	-1	x	3	30	-2	6
O=C(CN1CCN(c2ccccn2)CC1)Nc1ccc([N+](=O)[O-])cc1C(=O)Nc1ccccc1F	-3	-2	60*	x	-4	-9
CN1C(=O)c2cc(NC(=O)C3CCCC3)ccc2OC[C@H]2O[C@H](CC(=O)NCC(F)(F)F)CC[C@@H]21	-2	-3	x	-3	x	x
CCCN1CCN(CCCNC(=O)c2ccc3nc(N4CCCCC4)sc3c2)CC1	0	0	-60	77*	-1	22
CC1=C(C(=O)Nc2ccccn2)C(c2ccc(Cl)cc2)NC(=S)N1 (stereo unspecified)	0	1	-14	44*	2	38
O=C(c1ccco1)N1CCN(C(=O)c2ccco2)CC1	x	7	-13	x	0	x
COC(=O)[C@]12C[C@H](CC(=O)NCc3ccccc3)C(=O)N(Cc3ccccc3)C1=C[C@H](C(C)(C)C)O[C@@H]2C	x	-4	10	x	-4	x
Cc1noc(C)c1NC(=O)N(C)C[C@H]1Oc2c(NC(=O)CCCCCC(=O)Nc3ccccc3N)cccc2C(=O)N([C@@H](C)CO)C[C@@H]1C	x	-1	x	x	x	x
O=C(Nc1ccncc1)Nc1cccc(C(F)(F)F)c1	-3	-1	-4	-13	0	12
CC[C@@H]1CC=C[C@H]2[C@H]1C(=O)N(Cc1ccccc1)[C@H]2c1ccoc1	1	x	x	3	x	-16
COC(=O)C[C@H]1C=C[C@H](NC(=O)c2ccccn2)[C@@H](CO)O1	x	0	72*	x	-6	x
CCCOc1ccccc1NC(=O)c1c(-c2ccccc2)noc1C	-2	x	65*	-6	-3	2
Cc1ccccc1-c1ccc([C@H]2[C@@H](CO)N3C(=O)CN(C(=O)c4ccccc4)C[C@@H]23)cc1	x	2	x	x	x	x
O=C(Nc1ccccc1)N1CCCC2CCCCC21 (stereo unspecified)	-2	x	x	52*	-2	61

High-throughput results as filed in PubChem.
